ChEMBL document CHEMBL2086296, “Synthesis of novel quinoline-2-one based chalcones of potential anti-tumor activity” (Eur J Med Chem, 2012)

Assays:
[1] = tested on: HT-29; test: Cytotoxicity against human HT-29 cells after 24 hrs by SRB assay; type: functional; settings: HT-29, 24 h
Method in brief: (§1)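 NCI 60-line screen. Cells in RPMI 1640 with 5% FBS and 2 mM L-glutamine, seeded at 5,000–40,000 cells/well by doubling time, then incubated 24 h at 37 °C, 5% CO2 before dosing. Time-zero plates fixed with TCA at drug addition. DMSO stocks diluted in medium with gentamicin to five concentrations, […]. Protein read by SRB staining. GI50, TGI and LC50 derived relative to control and time-zero.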

[2] = tested on: SK-MEL-2; test: (§2) Cytotoxicity against human SK-MEL-2 cells after 24 hrs by SRB assay; type: cell-based; settings: sk-mel-2, 24 h
Method in brief: (§3)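 NCI 60-cell screen. Cells grown in RPMI 1640 with 5% FBS and 2 mM L-glutamine, seeded at 5,000–40,000 cells/well, preincubated 24 h at 37 °C in 5% CO2. Drug stock in DMSO, diluted in medium with gentamicin; five final concentrations, 100, 10, 1.0, 0.1 and […]. Time-zero plates were TCA-fixed. Protein read by SRB staining; GI50, TGI and LC50 taken relative to time-zero.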

[3] = tested on: HCT-15; test: Cytotoxicity against human HCT15 cells after 24 hrs by SRB assay; type: functional; settings: HCT-15, 24 h; method in brief: as §1
[4] = tested on: NCI-H23; test: Cytotoxicity against human NCI-H23 cells after 24 hrs by SRB assay; type: cell-based; settings: nci-h23, 24 h; method in brief: as §3
[5] = tested on: NCI-H460; test: Cytotoxicity against human NCI-H460 cells after 24 hrs by SRB assay; type: cell-based; settings: nci-h460, 24 h; method in brief: as §3
[6] = tested on: OVCAR-8; test: (§4) Cytotoxicity against human OVCAR8 cells after 24 hrs by SRB assay; type: functional; settings: OVCAR-8, 24 h; method in brief: as §1
[7] = tested on: SK-MEL-2; test: as §2; type: functional; settings: SK-MEL-2, 24 h; method in brief: as §1
[8] = tested on: CCRF-CEM; test: Cytotoxicity against human CCRF-CEM cells after 24 hrs by SRB assay; type: cell-based; method in brief: as §3
[9] = tested on: OVCAR-3; test: Cytotoxicity against human OVCAR3 cells after 24 hrs by SRB assay; type: cell-based; settings: ovcar-3, 24 h; method in brief: as §3
[10] = tested on: MDA-MB-231; test: (§5) Cytotoxicity against human MDA-MB-231 cells after 24 hrs by SRB assay; type: functional; settings: MDA-MB-231, 24 h; method in brief: as §1
[11] = tested on: KM12; test: Cytotoxicity against human KM12 cells after 24 hrs by SRB assay; type: cell-based; settings: km12, 24 h; method in brief: as §3
[12] = tested on: MCF7; test: (§6) Cytotoxicity against human MCF7 cells after 24 hrs by SRB assay; type: cell-based; settings: mcf7, 24 h; method in brief: as §3
[13] = tested on: HL-60; test: Cytotoxicity against human HL60 cells after 24 hrs by SRB assay; type: cell-based; settings: hl-60, 24 h; method in brief: as §3
[14] = tested on: MCF7; test: as §6; type: functional; settings: MCF7, 24 h; method in brief: as §1
[15] = tested on: NCI-H522; test: Cytotoxicity against human NCI-H522 cells after 24 hrs by SRB assay; type: functional; settings: NCI-H522, 24 h; method in brief: as §1
[16] = tested on: RPMI-8226; test: Cytotoxicity against human RPMI8226 cells after 24 hrs by SRB assay; type: functional; settings: RPMI-8226, 24 h; method in brief: as §1
[17] = tested on: COLO 205; test: Cytotoxicity against human COLO205 cells after 24 hrs by SRB assay; type: functional; settings: COLO 205, 24 h; method in brief: as §1
[18] = tested on: ACHN; test: Cytotoxicity against human ACHN cells after 24 hrs by SRB assay; type: cell-based; method in brief: as §3
[19] = tested on: SK-OV-3; test: Cytotoxicity against human SKOV3 cells after 24 hrs by SRB assay; type: cell-based; settings: sk-ov-3, 24 h
Method in brief: (§7)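 NCI 60-cell-line screen: cells grown in RPMI 1640 with 5% FBS and 2 mM L-glutamine, seeded at 5,000–40,000 cells/well by doubling time, and preincubated 24 h at 37 °C in 5% CO2. Time-zero plates were TCA-fixed. DMSO stocks were diluted in medium with gentamicin to five concentrations (100, 10, 1.0, 0.1, […]). Protein was read by SRB, and GI50, TGI and LC50 were derived against time-zero.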

[20] = tested on: OVCAR-8; test: as §4; type: cell-based; settings: ovcar-8, 24 h; method in brief: as §3
[21] = tested on: SF-295; test: Cytotoxicity against human SF295 cells after 24 hrs by SRB assay; type: functional; settings: SF-295, 24 h; method in brief: as §1
[22] = tested on: MDA-MB-231; test: as §5; type: cell-based; settings: mda-mb-231, 24 h; method in brief: as §3
[23] = tested on: 786-0; test: (§8) Cytotoxicity against human 786-0 cells after 24 hrs by SRB assay; type: cell-based; settings: 786-0, 24 h; method in brief: as §3
[24] = tested on: HOP-92; test: Cytotoxicity against human HOP92 cells after 24 hrs by SRB assay; type: cell-based; settings: hop-92, 24 h; method in brief: as §3
[25] = tested on: SF-268; test: Cytotoxicity against human SF268 cells after 24 hrs by SRB assay; type: cell-based; settings: sf-268, 24 h; method in brief: as §3
[26] = tested on: HOP-62; test: Cytotoxicity against human HOP62 cells after 24 hrs by SRB assay; type: functional; settings: HOP-62, 24 h; method in brief: as §1
[27] = tested on: SN12C; test: (§9) Cytotoxicity against human SN12C cells after 24 hrs by SRB assay; type: functional; method in brief: as §1
[28] = tested on: HCT-116; test: Cytotoxicity against human HCT116 cells after 24 hrs by SRB assay; type: functional; settings: HCT-116, 24 h; method in brief: as §1
[29] = tested on: T47D; test: Cytotoxicity against human T47D cells after 24 hrs by SRB assay; type: functional
Method in brief: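 NCI 60-cell screen. Cells are grown in RPMI 1640 with 5% FBS and 2 mM L-glutamine and seeded at 5,000–40,000 cells/well according to doubling time. They are preincubated 24 h at 37 °C in 5% CO2, and Tz plates are TCA-fixed at drug addition. Drug stock is in DMSO, diluted in medium with gentamicin, and tested at five concentrations (100, 10, 1.0, 0.1, […]). Protein is read by SRB staining. GI50, TGI and LC50 are derived relative to time-zero and control wells.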

[30] = tested on: OVCAR-4; test: (§10) Cytotoxicity against human OVCAR4 cells after 24 hrs by SRB assay; type: functional; settings: OVCAR-4, 24 h; method in brief: as §1
[31] = tested on: MOLT-4; test: Cytotoxicity against human MOLT4 cells after 24 hrs by SRB assay; type: cell-based; settings: molt-4, 24 h; method in brief: as §3
[32] = tested on: OVCAR-4; test: as §10; type: cell-based; settings: ovcar-4, 24 h; method in brief: as §3
[33] = tested on: DU-145; test: Cytotoxicity against human DU145 cells after 24 hrs by SRB assay; type: cell-based; settings: du-145, 24 h; method in brief: as §3
[34] = tested on: 786-0; test: as §8; type: functional; settings: 786-0, 24 h; method in brief: as §1
[35] = tested on: UACC-62; test: Cytotoxicity against human UACC62 cells after 24 hrs by SRB assay; type: cell-based; settings: uacc-62, 24 h; method in brief: as §7
[36] = tested on: SNB-75; test: Cytotoxicity against human SNB75 cells after 24 hrs by SRB assay; type: cell-based; settings: snb-75, 24 h; method in brief: as §7
[37] = tested on: SF-539; test: Cytotoxicity against human SF539 cells after 24 hrs by SRB assay; type: cell-based; settings: sf-539, 24 h; method in brief: as §3
[38] = Cytotoxicity against human Hs 578T cells after 24 hrs by SRB assay; type: cell-based; method in brief: as §3
[39] = tested on: SN12C; test: as §9; type: cell-based; method in brief: as §7

Question: Which GI50 [1] does the source give for `COc1ccc(C(=O)/C=C/c2cc3ccccc3[nH]c2=O)cc1` here?
Answer: The GI50 was 3.67 µM.

Question: What about the TGI [1] of the same molecule?
Answer: Its TGI is over 100 µM.

Question: What about the LC50 [2] of the same molecule?
Answer: Its LC50 is over 100 µM.

Question: What about the GI50 [3] of the same molecule?
Answer: The GI50 was 3.18 µM.

Question: What about the TGI [3] of the same molecule?
Answer: The TGI was 21.1 µM.

Question: What about the LC50 [4] of the same molecule?
Answer: The LC50 was over 100 µM.

Question: And the LC50 [5]?
Answer: The LC50 was 66.8 µM.

Question: What about the GI50 [6] of the same molecule?
Answer: The GI50 was 3.57 µM.

Question: And the TGI [6]?
Answer: The TGI was over 100 µM.

Question: And the GI50 [7]?
Answer: The GI50 was 3.91 µM.

Question: What about the TGI [7] of the same molecule?
Answer: The TGI was 40.1 µM.

Question: And the LC50 [8]?
Answer: The LC50 was over 100 µM.

Question: What about the LC50 [9] of the same molecule?
Answer: The LC50 was 29.8 µM.

Question: What about the GI50 [10] of the same molecule?
Answer: The GI50 was 3.29 µM.

Question: What about the TGI [10] of the same molecule?
Answer: Its TGI is 17.9 µM.

Question: And the LC50 [11]?
Answer: The LC50 was 26.9 µM.

Question: What about the LC50 [12] of the same molecule?
Answer: The LC50 was over 100 µM.

Question: What about the LC50 [13] of the same molecule?
Answer: The LC50 was over 100 µM.

Question: And the GI50 [14]?
Answer: Its GI50 is 2.86 µM.

Question: And the TGI [14]?
Answer: The TGI was 88.7 µM.

Question: And the GI50 [15]?
Answer: Its GI50 is 2.12 µM.

Question: And the TGI [15]?
Answer: Its TGI is 6.13 µM.

Question: And the GI50 [16]?
Answer: The GI50 was 2.79 µM.

Question: And the TGI [16]?
Answer: Its TGI is over 100 µM.

Question: And the GI50 [17]?
Answer: The GI50 was 3.66 µM.

Question: And the TGI [17]?
Answer: Its TGI is 13.4 µM.

Question: What about the LC50 [18] of the same molecule?
Answer: Its LC50 is 57 µM.

Question: And the LC50 [19]?
Answer: The LC50 was over 100 µM.

Question: And the LC50 [20]?
Answer: The LC50 was over 100 µM.

Question: And the GI50 [21]?
Answer: The GI50 was 3.98 µM.

Question: And the TGI [21]?
Answer: The TGI was 18.6 µM.

Question: What about the LC50 [22] of the same molecule?
Answer: The LC50 was over 100 µM.

Question: What about the LC50 [23] of the same molecule?
Answer: Its LC50 is over 100 µM.

Question: And the LC50 [24]?
Answer: The LC50 was 80.9 µM.

Question: What about the LC50 [25] of the same molecule?
Answer: The LC50 was 40.7 µM.

Question: What about the GI50 [26] of the same molecule?
Answer: The GI50 was 3.68 µM.

Question: And the TGI [26]?
Answer: The TGI was 11.6 µM.

Question: And the GI50 [27]?
Answer: The GI50 was 3.17 µM.

Question: And the TGI [27]?
Answer: The TGI was over 100 µM.

Question: What about the GI50 [28] of the same molecule?
Answer: Its GI50 is 2.31 µM.

Question: What about the TGI [28] of the same molecule?
Answer: The TGI was 5.7 µM.

Question: And the GI50 [29]?
Answer: Its GI50 is 3.55 µM.

Question: What about the TGI [29] of the same molecule?
Answer: The TGI was over 100 µM.

Question: And the GI50 [30]?
Answer: The GI50 was 2.94 µM.

Question: What about the TGI [30] of the same molecule?
Answer: Its TGI is over 100 µM.

Question: And the LC50 [31]?
Answer: Its LC50 is over 100 µM.

Question: And the LC50 [32]?
Answer: The LC50 was over 100 µM.

Question: And the LC50 [33]?
Answer: Its LC50 is 35.8 µM.

Question: What about the GI50 [34] of the same molecule?
Answer: Its GI50 is 3.52 µM.

Question: And the TGI [34]?
Answer: The TGI was over 100 µM.

Question: And the LC50 [35]?
Answer: Its LC50 is 60.2 µM.

Question: What about the LC50 [36] of the same molecule?
Answer: The LC50 was 47.2 µM.

Question: What about the LC50 [37] of the same molecule?
Answer: The LC50 was 45.5 µM.

Question: And the LC50 [38]?
Answer: Its LC50 is over 100 µM.

Question: And the LC50 [39]?
Answer: The LC50 was over 100 µM.
